Experimental findings from ChEMBL document CHEMBL3091351, “The 3,7-diazabicyclo[3.3.1]nonane scaffold for subtype selective nicotinic acetylcholine receptor (nAChR) ligands. Part 1: the influence of different hydrogen bond acceptor systems on alkyl and (hetero)aryl substituents” (Bioorg Med Chem, 2013) are described below.

In test [1] the target is Neuronal acetylcholine receptor; alpha4/beta2 (Rattus norvegicus, UniProt P09483+P12390). Put plainly: Displacement of [3H]epibatidine from alpha4beta2 nAChR in Sprague-Dawley rat forebrain P2 fraction after 90 mins by liquid scintillation counting analysis. An outline of the steps: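 Rat forebrain P2 membranes (60 µg protein) in HSS buffer with 0.5 nM (±)-[3H]epibatidine and 6–9 test concentrations. Incubated 90 min at 22 °C; non-specific binding defined with 300 µM (−)-nicotine. Filtered through PEI-presoaked glass fibre filters and counted by liquid scintillation. Run in duplicate to quadruplicate, with 2–10 independent experiments.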
In general terms: In a radioligand displacement assay an active substance lowers the binding of a labelled ligand.

The nature of test [2]: Displacement of [3H]epibatidine from (alpha1)2beta1gammadelta nAChR in Torpedo californica electroplax after 90 mins by liquid scintillation counting analysis. Also on record: species or system Tetronarce californica. The method in brief:
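Torpedo californica electroplax membranes (60–70 µg) incubated with (±)-[3H]epibatidine and 6–9 test concentrations in HSS buffer, 90 min at 22 °C. 300 µM (−)-nicotine defined non-specific binding. PEI-presoaked glass fibre filtration, scintillation counting; duplicate to quadruplicate, 2–10 independent experiments.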

A short description of test [3]: Displacement of [3H]epibatidine from alpha3beta4 nAChR in calf adrenal membranes fraction after 90 mins by liquid scintillation counting analysis. The test is classed as cell membranes, Bos taurus. The method in brief:
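Calf adrenal membranes (60–70 µg) in HSS buffer with 0.5 nM (±)-[3H]epibatidine, 6–9 test concentrations, 90 min at 22 °C. Non-specific binding with 300 µM (−)-nicotine. PEI-presoaked glass fibre filtration, liquid scintillation read-out; duplicate to quadruplicate, 2–10 independent experiments.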

Test [4] concerns the target Neuronal acetylcholine receptor subunit alpha-7 (Rattus norvegicus, UniProt Q05941). Put plainly: Displacement of [3H]methyllycaconitine from alpha7 nAChR in Sprague-Dawley rat forebrain P2 fraction after 90 mins by liquid scintillation counting analysis.

One may read the Ki as the dissociation constant of the complex between target and ligand, obtained from inhibition or displacement. Higher therefore signals lower affinity.

Chain of Neuronal acetylcholine receptor subunit alpha-7 (Q05941 whole entry): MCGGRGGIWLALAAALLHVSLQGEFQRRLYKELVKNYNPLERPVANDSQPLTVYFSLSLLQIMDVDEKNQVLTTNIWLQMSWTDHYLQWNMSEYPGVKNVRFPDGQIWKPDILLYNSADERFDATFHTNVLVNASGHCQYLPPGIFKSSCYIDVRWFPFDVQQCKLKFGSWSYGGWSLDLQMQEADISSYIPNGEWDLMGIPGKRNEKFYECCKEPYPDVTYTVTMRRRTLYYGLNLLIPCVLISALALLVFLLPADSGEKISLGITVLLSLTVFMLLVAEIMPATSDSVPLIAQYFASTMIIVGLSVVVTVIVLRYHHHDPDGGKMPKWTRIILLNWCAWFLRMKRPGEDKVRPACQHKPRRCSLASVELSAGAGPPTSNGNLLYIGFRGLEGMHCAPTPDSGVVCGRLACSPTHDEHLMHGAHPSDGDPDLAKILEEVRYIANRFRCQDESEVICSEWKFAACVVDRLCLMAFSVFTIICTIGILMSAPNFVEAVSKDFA
Chain of Neuronal acetylcholine receptor; alpha4/beta2 (P09483 whole entry): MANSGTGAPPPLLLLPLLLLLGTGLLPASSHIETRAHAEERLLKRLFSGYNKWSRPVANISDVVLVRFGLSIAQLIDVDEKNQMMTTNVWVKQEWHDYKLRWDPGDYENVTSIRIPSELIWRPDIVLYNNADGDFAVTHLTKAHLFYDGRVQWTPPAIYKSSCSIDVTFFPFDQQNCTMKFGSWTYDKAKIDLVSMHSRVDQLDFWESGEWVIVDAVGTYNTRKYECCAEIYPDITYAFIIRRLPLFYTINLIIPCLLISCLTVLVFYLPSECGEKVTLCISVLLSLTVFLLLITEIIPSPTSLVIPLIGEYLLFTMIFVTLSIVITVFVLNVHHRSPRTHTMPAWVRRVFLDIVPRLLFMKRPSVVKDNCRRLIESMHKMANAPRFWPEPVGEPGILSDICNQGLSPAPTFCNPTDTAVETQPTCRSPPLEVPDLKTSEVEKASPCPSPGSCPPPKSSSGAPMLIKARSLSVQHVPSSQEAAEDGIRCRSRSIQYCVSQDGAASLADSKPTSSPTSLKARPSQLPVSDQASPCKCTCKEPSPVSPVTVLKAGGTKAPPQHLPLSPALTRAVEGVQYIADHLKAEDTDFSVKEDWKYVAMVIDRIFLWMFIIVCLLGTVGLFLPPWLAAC
Chain of Neuronal acetylcholine receptor; alpha4/beta2 (P12390 whole entry): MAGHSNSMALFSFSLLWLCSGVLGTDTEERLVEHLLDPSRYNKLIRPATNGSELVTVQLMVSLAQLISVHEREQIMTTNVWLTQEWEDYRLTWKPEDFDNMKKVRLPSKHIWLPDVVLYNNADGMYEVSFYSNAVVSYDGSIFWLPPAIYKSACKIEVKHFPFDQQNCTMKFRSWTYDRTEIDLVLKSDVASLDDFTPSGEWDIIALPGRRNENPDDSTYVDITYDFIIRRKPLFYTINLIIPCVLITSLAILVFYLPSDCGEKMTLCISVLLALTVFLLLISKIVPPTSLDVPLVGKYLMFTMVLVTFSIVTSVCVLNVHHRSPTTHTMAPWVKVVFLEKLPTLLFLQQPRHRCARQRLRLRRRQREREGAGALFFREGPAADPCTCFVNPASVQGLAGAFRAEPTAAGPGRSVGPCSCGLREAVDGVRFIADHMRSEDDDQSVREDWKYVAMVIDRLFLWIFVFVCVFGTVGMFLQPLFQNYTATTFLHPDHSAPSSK

As to `O=C(N1CCCC1)N1C[C@@H]2CNC[C@@H](C2)C1`, the Ki is > 5 µM in test [1], > 10 µM in test [2], > 10 µM in test [3] and > 10 µM in test [4].

In the case of `CCN(CC)C(=O)N1C[C@@H]2CNC[C@@H](C2)C1`, the Ki in test [1] is > 3 µM.

With `CS(=O)(=O)N1C[C@@H]2CNC[C@@H](C2)C1`, the figures for the inhibitory constant (Ki) in test [1] and in test [2] were > 5 µM and > 10 µM, respectively.

Take `O=C(c1ccc(Cl)cc1)N1C[C@@H]2CNC[C@@H](C2)C1`: the Ki in test [1] was 0.13 µM; in test [4] it was > 10 µM.

`O=C(c1cccnc1)N1C[C@@H]2CNC[C@@H](C2)C1`: the Ki in test [1] was 0.455 µM; in test [2] it was > 10 µM; in test [3], > 10 µM; in test [4] it was > 10 µM.

On to `O=C(c1cccc2ccccc12)N1C[C@@H]2CNC[C@@H](C2)C1`, for which the Ki in test [1] and in test [4] was > 10 µM throughout.

`O=C(c1c[nH]c2ccccc12)N1C[C@@H]2CNC[C@@H](C2)C1`: the Ki in test [1], in test [2], in test [3] and in test [4] was > 10 µM in each case.

As to `O=C(c1ccc2ccccc2n1)N1C[C@@H]2CNC[C@@H](C2)C1`, the Ki in test [1] is > 1 µM; in test [2], > 10 µM.

As to `Cc1ccccc1C(=O)N1C[C@@H]2CNC[C@@H](C2)C1`, the Ki in test [1], in test [2], in test [3] and in test [4] was > 10 µM in each case.

As for `CC(C)(C)OC(=O)N1C[C@@H]2CNC[C@@H](C2)C1`, the Ki in test [1] was 0.045 µM; in test [2] it was > 10 µM; in test [3] it was 1.28 µM; in test [4] it was > 5 µM.

In the case of `N#Cc1ccc(S(=O)(=O)N2C[C@@H]3CNC[C@@H](C3)C2)cc1`, the Ki in test [1] is 0.645 µM; in test [3], > 10 µM; in test [4] it was > 10 µM.

In the case of `CCN1C[C@H]2C[C@@H](C1)CN(C(C)=O)C2`, the Ki in test [1] is > 5 µM.

With `CCCN1C[C@H]2C[C@@H](C1)CN(C(C)=O)C2`, the Ki in test [1] was > 5 µM.

Regarding `O=C(c1ccc2cn[nH]c2c1)N1C[C@@H]2CNC[C@@H](C2)C1`, in test [1], affinity was put at a Ki of 0.205 µM. This lies in the sub-micromolar range.

Turning to `COc1ccc(C(=O)N2C[C@@H]3CNC[C@@H](C3)C2)c(OC)c1`, the Ki was > 1 µM in test [1], > 10 µM in test [2], > 5 µM in test [3] and > 5 µM in test [4].

`CC(=O)N1C[C@@H]2C[C@@H](CN(C)C2)C1` displayed a Ki in test [1] of 0.2 µM.

`Cc1ccc(C(=O)N2C[C@@H]3CNC[C@@H](C3)C2)cc1`: the Ki was 0.221 µM in test [1], > 10 µM in test [2], > 5 µM in test [3] and > 10 µM in test [4].

Take `O=[N+]([O-])c1ccc(S(=O)(=O)N2C[C@@H]3CNC[C@@H](C3)C2)cc1`: the Ki is 0.135 µM in test [1], > 10 µM in test [2], 5.7 µM in test [3] and > 10 µM in test [4].

As to `O=C(c1ccc(Cl)nc1)N1C[C@@H]2CNC[C@@H](C2)C1`, the Ki in test [1] is 0.194 µM; in test [3], > 1 µM.

In the case of `O=C(c1cccc(F)c1)N1C[C@@H]2CNC[C@@H](C2)C1`, the Ki in test [1] is 0.386 µM; in test [2], > 10 µM; in test [3] it was > 5 µM.

`O=C(C1CCCCC1)N1C[C@@H]2CNC[C@@H](C2)C1`: the Ki in test [1] was > 5 µM; in test [2], > 10 µM; in test [3], > 5 µM; in test [4], > 10 µM.

As for `O=S(=O)(c1ccccc1)N1C[C@@H]2CNC[C@@H](C2)C1`, the Ki in test [1] was > 5 µM; in test [3], > 10 µM; in test [4], > 10 µM.

The molecule `O=C(N1CCOCC1)N1C[C@@H]2CNC[C@@H](C2)C1` had a Ki in test [1] of 3.8 µM.

On to `O=C(c1ccc(Br)cc1)N1C[C@@H]2CNC[C@@H](C2)C1`, for which the values for the Ki in test [1], in test [3] and in test [4] were 0.138 µM, > 10 µM and > 10 µM, respectively.

Regarding `Cc1ccc(S(=O)(=O)N2C[C@@H]3CNC[C@@H](C3)C2)cc1`, the Ki in test [1] is 0.858 µM; in test [3], > 10 µM; in test [4] it was > 10 µM.

In the case of `O=C(c1ccc([N+](=O)[O-])cc1)N1C[C@@H]2CNC[C@@H](C2)C1`, the inhibitory constant (Ki) in test [1] is 0.0159 µM; in test [2], > 5 µM; in test [3], 4.2 µM; in test [4] it was 1.73 µM.

In the case of `O=C(c1ccccc1)N1C[C@@H]2CNC[C@@H](C2)C1`, the Ki in test [1] is 0.454 µM; in test [2], > 10 µM; in test [3], > 5 µM; in test [4], > 10 µM.

In test [1], `Cn1cccc1C(=O)N1C[C@@H]2CNC[C@@H](C2)C1` showed a Ki of 0.662 µM.

As for `O=C(c1cc2ccccc2[nH]1)N1C[C@@H]2CNC[C@@H](C2)C1`, the Ki in test [1], in test [2], in test [3] and in test [4] was > 10 µM throughout.

Take `O=C(N1CCC(Cc2ccccc2)CC1)N1C[C@@H]2CNC[C@@H](C2)C1`: the inhibition constant (Ki) is > 10 µM in test [1], > 5 µM in test [2], > 10 µM in test [3] and > 5 µM in test [4].

As for `O=C(c1ccnc2ccccc12)N1C[C@@H]2CNC[C@@H](C2)C1`, the Ki in test [1] is 0.162 µM; in test [2] it was > 10 µM; in test [3], > 5 µM.

Turning to `O=C(c1ccc(O)cc1)N1C[C@@H]2CNC[C@@H](C2)C1`, the values for the Ki in test [1] and in test [4] were 0.105 µM and > 1 µM, respectively.

Consider `O=C(c1cnccn1)N1C[C@@H]2CNC[C@@H](C2)C1`, for which the Ki in test [1] is 0.0732 µM; in test [2], > 10 µM; in test [3], > 10 µM; in test [4], > 10 µM.

On to `O=C(c1cccc([N+](=O)[O-])c1)N1C[C@@H]2CNC[C@@H](C2)C1`, for which the Ki in test [1] was > 2 µM; in test [2], > 10 µM; in test [3], > 10 µM; in test [4], > 10 µM.

On to `O=S(=O)(c1ccc(Br)cc1)N1C[C@@H]2CNC[C@@H](C2)C1`, for which the Ki in test [1] is > 5 µM.

`N#Cc1cccc(S(=O)(=O)N2C[C@@H]3CNC[C@@H](C3)C2)c1`: the results for the Ki in test [1], in test [3] and in test [4] were 0.97 µM, > 10 µM and > 10 µM, respectively.

Consider `O=C(c1ccc2ncccc2c1)N1C[C@@H]2CNC[C@@H](C2)C1`, for which the Ki in test [1] was 0.0813 µM; in test [3], > 5 µM; in test [4] it was > 10 µM.

Consider `O=C(c1ccc2[nH]ccc2c1)N1C[C@@H]2CNC[C@@H](C2)C1`, for which the inhibition constant (Ki) in test [1] stood at 1.8 µM.

As to `CN(C)C(=O)N1C[C@@H]2CNC[C@@H](C2)C1`, the Ki in test [1] is 0.499 µM; in test [3], > 1 µM.

As to `O=C(c1cccc(Cl)c1)N1C[C@@H]2CNC[C@@H](C2)C1`, the Ki in test [1] was > 1 µM.

With `O=C(c1cccc(C(F)(F)F)c1)N1C[C@@H]2CNC[C@@H](C2)C1`, the Ki is 0.147 µM in test [1], > 10 µM in test [2] and > 3 µM in test [3].

For the molecule `O=C(c1ccc2ccccc2c1)N1C[C@@H]2CNC[C@@H](C2)C1`, the results for the inhibition constant (Ki) in test [1], in test [3] and in test [4] were 0.447 µM, > 10 µM and > 10 µM, respectively.

On to `O=C(c1ccccc1Cl)N1C[C@@H]2CNC[C@@H](C2)C1`, for which the Ki in test [1] was > 10 µM.
